Calls of active or inactive are those of the source. The calls are words filed in the database; no cut-off is given here.
Tests used:
OVCAR-4 = assay: Cytotoxicity against human OVCAR-4 assessed as growth inhibition at 10 uM by NCI protocol relative to control; assay type: functional; details: read-out: GI
In short: (§1)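 Run by NCI as a single-dose screen at 10 μM across the sixty-cell-line panel, which covers nine human tumour tissue types. The read-out is percent growth inhibition of treated cells relative to untreated cells.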

SR = assay: Cytotoxicity against human SR assessed as growth inhibition at 10 uM by NCI protocol relative to control; assay type: functional; details: read-out: GI
In short: (§2)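 Run by the NCI under its standard protocol: one dose of 10 μM against a sixty-line panel from nine human tumour tissues. Result given as percent growth inhibition of treated cells relative to untreated cells.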

HL-60 = assay: Cytotoxicity against human HL60 assessed as growth inhibition at 10 uM by NCI protocol relative to control; assay type: functional; details: read-out: GI; in short: as §1
NCI-H322M = assay: Cytotoxicity against human NCI-H322M assessed as growth inhibition at 10 uM by NCI protocol relative to control; assay type: functional; details: read-out: GI; in short: as §1
K562 = assay: Cytotoxicity against human K-562 assessed as growth inhibition at 10 uM by NCI protocol relative to control; assay type: functional; details: read-out: GI; in short: as §1
MDA-MB-468 = assay: Cytotoxicity against human MDA-MB-468 assessed as growth inhibition at 10 uM by NCI protocol relative to control; assay type: functional; details: read-out: GI; in short: as §1
T47D [1] = assay: Cytotoxicity against human T47D cells assessed as reduction in cell viability after 3 hrs by MTT assay
HOP-92 = assay: Cytotoxicity against human HOP-92 assessed as growth inhibition at 10 uM by NCI protocol relative to control; assay type: functional; details: read-out: GI; in short: as §1
SF-295 = assay: Cytotoxicity against human SF-295 assessed as growth inhibition at 10 uM by NCI protocol relative to control; assay type: functional; details: read-out: GI; in short: as §1
SK-MEL-5 = assay: Cytotoxicity against human SK-MEL-5 assessed as growth inhibition at 10 uM by NCI protocol relative to control; assay type: functional; details: read-out: GI; in short: as §1
T47D [2] = assay: Cytotoxicity against human T-47D assessed as growth inhibition at 10 uM by NCI protocol relative to control; assay type: functional; details: read-out: GI; in short: as §2
DU-145 = assay: Cytotoxicity against human DU-145 assessed as growth inhibition at 10 uM by NCI protocol relative to control; assay type: functional; details: read-out: GI; in short: as §1
SK-OV-3 = assay: Cytotoxicity against human SK-OV-3 assessed as growth inhibition at 10 uM by NCI protocol relative to control; assay type: functional; details: read-out: GI; in short: as §1
M14 = assay: Cytotoxicity against human M14 assessed as growth inhibition at 10 uM by NCI protocol relative to control; assay type: functional; details: read-out: GI; in short: as §1
UACC-257 = assay: Cytotoxicity against human UACC-257 assessed as growth inhibition at 10 uM by NCI protocol relative to control; assay type: functional; details: read-out: GI; in short: as §2
MDA-MB-231 = assay: Cytotoxicity against human MDA-MB-231 assessed as growth inhibition at 10 uM by NCI protocol relative to control; assay type: functional; details: read-out: GI; in short: as §1
IGROV-1 = assay: Cytotoxicity against human IGROVI assessed as growth inhibition at 10 uM by NCI protocol relative to control; assay type: functional; details: read-out: GI; in short: as §1
EKVX = assay: Cytotoxicity against human EKVX assessed as growth inhibition at 10 uM by NCI protocol relative to control; assay type: functional; details: read-out: GI; in short: as §1
RXF 393 = assay: Cytotoxicity against human RXF 393 assessed as growth inhibition at 10 uM by NCI protocol relative to control; assay type: functional; details: read-out: GI; in short: as §1
SK-MEL-28 = assay: Cytotoxicity against human SK-MEL-28 assessed as growth inhibition at 10 uM by NCI protocol relative to control; assay type: functional; details: read-out: GI; in short: as §1
HCC 2998 = assay: Cytotoxicity against human HCC-2998 assessed as growth inhibition at 10 uM by NCI protocol relative to control; assay type: functional; details: read-out: GI; in short: as §1
LOX IMVI = assay: Cytotoxicity against human LOX IMVI assessed as growth inhibition at 10 uM by NCI protocol relative to control; assay type: functional; details: read-out: GI; in short: as §1
NCI-H460 = assay: Cytotoxicity against human NCI-H460 assessed as growth inhibition at 10 uM by NCI protocol relative to control; assay type: functional; details: read-out: GI; in short: as §1
NCI-H522 = assay: Cytotoxicity against human NCI-H522 assessed as growth inhibition at 10 uM by NCI protocol relative to control; assay type: functional; details: read-out: GI; in short: as §1
SN12C = assay: Cytotoxicity against human SN12C assessed as growth inhibition at 10 uM by NCI protocol relative to control; assay type: functional; details: read-out: GI; in short: as §2
OVCAR-8 = assay: Cytotoxicity against human OVCAR-8 assessed as growth inhibition at 10 uM by NCI protocol relative to control; assay type: functional; details: read-out: GI; in short: as §1
Hs-578T = assay: Cytotoxicity against human HS 578T assessed as growth inhibition at 10 uM by NCI protocol relative to control; assay type: functional; details: read-out: GI; in short: as §1
TK-10 = assay: Cytotoxicity against human TK-10 assessed as growth inhibition at 10 uM by NCI protocol relative to control; assay type: functional; details: read-out: GI; in short: as §2
HCT-15 = assay: Cytotoxicity against human HCT-15 assessed as growth inhibition at 10 uM by NCI protocol relative to control; assay type: functional; details: read-out: GI; in short: as §1
A549 = assay: Cytotoxicity against human A549 assessed as growth inhibition at 10 uM by NCI protocol relative to control; assay type: functional; details: read-out: GI; in short: as §1
CCRF-CEM = assay: Cytotoxicity against human CCRF-CEM assessed as growth inhibition at 10 uM by NCI protocol relative to control; assay type: functional; details: read-out: GI; in short: as §1
786-0 = assay: Cytotoxicity against human 786-0 assessed as growth inhibition at 10 uM by NCI protocol relative to control; assay type: functional; details: read-out: GI; in short: as §1
SNB-75 = assay: Cytotoxicity against human SNB-75 assessed as growth inhibition at 10 uM by NCI protocol relative to control; assay type: functional; details: read-out: GI; in short: as §2
MDA-MB-435 = assay: Cytotoxicity against human MDA-MB-435 assessed as growth inhibition at 10 uM by NCI protocol relative to control; assay type: functional, cell-based; in short: as §1
A498 = assay: Cytotoxicity against human A498 assessed as growth inhibition at 10 uM by NCI protocol relative to control; assay type: functional; details: read-out: GI; in short: as §1
MCF7 = assay: Cytotoxicity against human MCF7 assessed as growth inhibition at 10 uM by NCI protocol relative to control; assay type: functional; details: read-out: GI; in short: as §1
UO-31 = assay: Cytotoxicity against human UO31 assessed as growth inhibition at 10 uM by NCI protocol relative to control; assay type: functional; details: read-out: GI; in short: as §2
RPMI-8226 = assay: Cytotoxicity against human RPMI-8226 assessed as growth inhibition at 10 uM by NCI protocol relative to control; assay type: functional; details: read-out: GI; in short: as §1
HT-29 = assay: Cytotoxicity against human HT29 assessed as growth inhibition at 10 uM by NCI protocol relative to control; assay type: functional; details: read-out: GI; in short: as §1
NCI/ADR-RES = assay: Cytotoxicity against human NCl/ADR-RES assessed as growth inhibition at 10 uM by NCI protocol relative to control; assay type: functional; details: read-out: GI; in short: as §1
PC-3 = assay: Cytotoxicity against human PC3 assessed as growth inhibition at 10 uM by NCI protocol relative to control; assay type: functional; details: read-out: GI; in short: as §1
Malme-3M = assay: Cytotoxicity against human MALME-3M assessed as growth inhibition at 10 uM by NCI protocol relative to control; assay type: functional; details: read-out: GI; in short: as §1
UACC-62 = assay: Cytotoxicity against human UACC-62 assessed as growth inhibition at 10 uM by NCI protocol relative to control; assay type: functional; details: read-out: GI; in short: as §2
MOLT-4 = assay: Cytotoxicity against human MOLT-4 assessed as growth inhibition at 10 uM by NCI protocol relative to control; assay type: functional; details: read-out: GI; in short: as §1
CAKI-1 = assay: Cytotoxicity against human Caki1 assessed as growth inhibition at 10 uM by NCI protocol relative to control; assay type: functional; details: read-out: GI; in short: as §1
BT-549 = assay: Cytotoxicity against human BT-549 assessed as growth inhibition at 10 uM by NCI protocol relative to control; assay type: functional; details: read-out: GI; in short: as §1
HCT-116 = assay: Cytotoxicity against human HCT-116 assessed as growth inhibition at 10 uM by NCI protocol relative to control; assay type: functional; details: read-out: GI; in short: as §1
SW-620 = assay: Cytotoxicity against human SW-620 assessed as growth inhibition at 10 uM by NCI protocol relative to control; assay type: functional; details: read-out: GI; in short: as §2
SF-539 = assay: Cytotoxicity against human […] assessed as growth inhibition at 10 uM by NCI protocol relative to control; assay type: functional; details: read-out: GI; in short: as §1
ACHN = assay: Cytotoxicity against human ACHN assessed as growth inhibition at 10 uM by NCI protocol relative to control; assay type: functional; details: read-out: GI; in short: as §1
U-251 = assay: Cytotoxicity against human U251 assessed as growth inhibition at 10 uM by NCI protocol relative to control; assay type: functional; details: read-out: GI; in short: as §2
SNB-19 = assay: Cytotoxicity against human SNB-19 assessed as growth inhibition at 10 uM by NCI protocol relative to control; assay type: functional; details: read-out: GI; in short: as §2
NCI-H23 = assay: Cytotoxicity against human NCI-H23 assessed as growth inhibition at 10 uM by NCI protocol relative to control; assay type: functional; details: read-out: GI; in short: as §1

COc1ccc(-c2csc(NC(=O)CN3CCN(c4cc(=O)[nH]c5ccc(F)cc45)CC3)n2)cc1
inhibition of growth at 10 µM (OVCAR-4): 25.1%
inhibition of growth at 10 µM (SR): 34.7%
inhibition of growth at 10 µM (HL-60): 23.5%
inhibition of growth at 10 µM (NCI-H322M): 12.6%
inhibition of growth at 10 µM (K562): 30.1%
inhibition of growth at 10 µM (MDA-MB-468): 32%
IC50 (T47D [1]): 16.9 µM
inhibition of growth at 10 µM (HOP-92): 25.4%
inhibition of growth at 10 µM (SF-295): 17.5%
inhibition of growth at 10 µM (SK-MEL-5): 25.4%
inhibition of growth at 10 µM (T47D [2]): 69.2%
inhibition of growth at 10 µM (DU-145): 40%
inhibition of growth at 10 µM (SK-OV-3): 10.4%
inhibition of growth at 10 µM (M14): 19.2%
inhibition of growth at 10 µM (UACC-257): 14.5%
inhibition of growth at 10 µM (MDA-MB-231): 24.5%
inhibition of growth at 10 µM (IGROV-1): 45.6%
inhibition of growth at 10 µM (EKVX): 24.9%
inhibition of growth at 10 µM (RXF 393): 20.3%
inhibition of growth at 10 µM (SK-MEL-28): 13.7%
inhibition of growth at 10 µM (HCC 2998): 15.8%
inhibition of growth at 10 µM (LOX IMVI): 20.8%
inhibition of growth at 10 µM (NCI-H460): 12.5%
inhibition of growth at 10 µM (NCI-H522): 21.6%
inhibition of growth at 10 µM (SN12C): 29.1%
inhibition of growth at 10 µM (OVCAR-8): 17.2%
inhibition of growth at 10 µM (Hs-578T): 32.9%
inhibition of growth at 10 µM (TK-10): 31.8%
inhibition of growth at 10 µM (HCT-15): 26.6%
inhibition of growth at 10 µM (A549): 29.5%
inhibition of growth at 10 µM (CCRF-CEM): 29.8%
inhibition of growth at 10 µM (786-0): 19.3%
inhibition of growth at 10 µM (SNB-75): 23.9%
growth inhibition (GI) (MDA-MB-435): inactive
inhibition of growth at 10 µM (A498): 49.9%
inhibition of growth at 10 µM (MCF7): 28.4%
inhibition of growth at 10 µM (UO-31): 24.9%
inhibition of growth at 10 µM (RPMI-8226): 40.9%
inhibition of growth at 10 µM (HT-29): 22.1%
inhibition of growth at 10 µM (NCI/ADR-RES): 20.5%
inhibition of growth at 10 µM (PC-3): 35.8%
inhibition of growth at 10 µM (Malme-3M): 33.6%
inhibition of growth at 10 µM (UACC-62): 28.1%
inhibition of growth at 10 µM (MOLT-4): 46.7%
inhibition of growth at 10 µM (CAKI-1): 46.8%
inhibition of growth at 10 µM (BT-549): 18.6%
inhibition of growth at 10 µM (HCT-116): 15.9%
inhibition of growth at 10 µM (SW-620): 34.6%
inhibition of growth at 10 µM (SF-539): 30.5%
inhibition of growth at 10 µM (ACHN): 27.7%
inhibition of growth at 10 µM (U-251): 30.3%
inhibition of growth at 10 µM (SNB-19): 15.3%
inhibition of growth at 10 µM (NCI-H23): 16.6%

Reference: ChEMBL document CHEMBL4819122, “Novel 4-(piperazin-1-yl)quinolin-2(1H)-one bearing thiazoles with antiproliferative activity through VEGFR-2-TK inhibition” (Bioorg Med Chem, 2021)
